Drawing on the array DNA melting data of Ke et al. (doi:10.1101/2024.01.08.574731), this text covers folding enthalpy and Tm for 55 sequences.

Series [1] is described as follows: folding enthalpy; higher = less favourable; fluorescence melt of hairpins on a sequencing array, two-state fit. As to conditions: sodium 0.088 M. The procedure, abridged:
(§1)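 Bootstrapped two-state fits yielded melting temperature and folding enthalpy for library hairpins. Cy3 fluorescence, with annealed Cy3 and quencher oligos, was imaged on a sequenced MiSeq flow cell in 50 mM Na-HEPES pH 8.0, 25 mM NaCl in 2.5 °C steps up to 60 °C, and normalised to pre-quench Cy3 and to control constructs. Four replicates were combined by inverse variance, and fitted temperatures were raised by 9.35 °C to match UV melts.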

A short description of series [2]: melting temperature; fluorescence melt of hairpins on a sequencing array, two-state fit, raised by 9.35 °C to match UV melts. The conditions noted are these: sodium 0.088 M. The procedure, abridged: as §1

GACCTACCGAAAGGTGTC (((..(((....)))))): the folding enthalpy in series [1] was -18 kcal/mol. For the same sequence, the Tm in series [2] is 30.8 °C.
The matching figures for GACCTACGAAAGTAGTC (((.(((....)))))): -17.3 kcal/mol and 42.1 °C.
The matching figures for GACCTAGAAATAGGTC ((((((....)))))): -35.6 kcal/mol and 51.3 °C.
For GACCTCGGAAACGAAGTC (((.(((....))).))), the folding enthalpy in series [1] was -24.9 kcal/mol. Also, the Tm in series [2] came out at 34.7 °C.
In the same order, the values of GACCTCGGAAACGAGACC (..((((....))))..) are -11.8 kcal/mol and 26.1 °C.
The matching figures for GACCTCGGAAACGAGATC ((.((((....)))).)): -20.3 kcal/mol and 40.5 °C.
In the same order, the values of GACCTGGGAAACCAGATC ((.((((....)))).)) are -22.5 kcal/mol and 36.1 °C.
As to GACCTGGGAAACTAGGTC (((((.(....).))))), the folding enthalpy in series [1] was -42.5 kcal/mol. In addition, in series [2], the Tm was found to be 50.1 °C.
As to GACCTTCCGAAAGGAGTC (((..(((....)))))), the folding enthalpy in series [1] is -11.8 kcal/mol. Besides, in series [2], the Tm came to 26.4 °C.
GACCTTGGAAACGAGGTC (((((.(....).))))): in series [1], the folding enthalpy is -38.9 kcal/mol. The Tm in series [2] was found to be 50.9 °C.
In the same order, the values of GACGAACGAAAGTTGTC (((.(((....)))))) are -25.8 kcal/mol and 44.9 °C.
In the same order, the values of GACGAAGAAATTCGTC ((((((....)))))) are -34.1 kcal/mol and 53.8 °C.
The matching figures for GACGAAGGAAACTTCATC ((.((((....)))).)): -14.7 kcal/mol and 26.9 °C.
As for GACGAAGGAAACTTCGCC (.(((((....))))).), in series [1], the folding enthalpy is -16.8 kcal/mol. For the same sequence, the Tm in series [2] was 43.7 °C.
The matching figures for GACGAAGGAAACTTCGTC (((((((....))))))): -43.9 kcal/mol and 63.5 °C.
With GACGACACGAAAGTGGTC (((..(((....)))))), in series [1], the folding enthalpy was -15.3 kcal/mol. Also, in series [2], the Tm is 41.2 °C.
In the same order, the values of GACGACCGAAAGGTAGTC (((.(((....))).))) are -38.6 kcal/mol and 57.7 °C.
The matching figures for GACGACCGAAAGGTGTC (((.(((....)))))): -26.5 kcal/mol and 52.2 °C.
In the same order, the values of GACGACGAAAGTCAGTC ((((((....))).))) are -24.9 kcal/mol and 54.1 °C.
Take GACGACGAAAGTCCGGTC ((((((....)))..))): the folding enthalpy in series [1] is -18 kcal/mol. Moreover, the Tm in series [2] was found to be 39.3 °C.
The matching figures for GACGACGAAAGTCTTGTC ((((((....)))..))): -16.2 kcal/mol and 40.3 °C.
The matching figures for GACGACGCGAAAGCGGTC (((..(((....)))))): -11.5 kcal/mol and 47 °C.
In the same order, the values of GACGAGGCGAAAGCCGTC (((..(((....)))))) are -8.76 kcal/mol and 51.5 °C.
Regarding GACGAGGGAAACCCCGTC ((((.((....)).)))), in series [1], the folding enthalpy is -31.4 kcal/mol. Besides, the Tm in series [2] is 51 °C.
As for GACGATGCGAAAGCAGTC (((..(((....)))))), in series [1], the folding enthalpy is -16.9 kcal/mol. Besides, the Tm in series [2] was found to be 44 °C.
Turning to GACGATGGAAACATTGTC (((.(((....))).))), the folding enthalpy in series [1] was -35.2 kcal/mol. Besides, the Tm in series [2] worked out at 47.1 °C.
The matching figures for GACGATGGAAACGTCGTC (((((.(....).))))): -35.1 kcal/mol and 54.5 °C.
In the same order, the values of GACGCAGGAAACCGCATC ((.((.(....).)).)) are -12.4 kcal/mol and 28.5 °C.
The matching figures for GACGCCCGAAAGGGAGTC (((.(((....))).))): -32.8 kcal/mol and 66.7 °C.
With GACGCCGAAAGGCCTGTC ((((((....)))..))), the folding enthalpy in series [1] was -13.5 kcal/mol. Also, the Tm in series [2] is 35.1 °C.
The matching figures for GACGCCGAAAGGCTAGTC ((((((....)))..))): -18.1 kcal/mol and 46.8 °C.
The matching figures for GACGCCGAAAGGCTCGTC ((((((....)))..))): -14.5 kcal/mol and 50 °C.
In the same order, the values of GACGCCGGAAACGACGCC (.((.((....)).)).) are -21.7 kcal/mol and 39.7 °C.
GACGCGCCGAAAGGCGTC (((..(((....)))))): the folding enthalpy in series [1] was -6.51 kcal/mol. Further, the Tm in series [2] was 37.7 °C.
The matching figures for GACGCGCGAAAGCGGTC (((.(((....)))))): -14 kcal/mol and 55 °C.
The matching figures for GACGCTGCGAAAGCAGTC (((..(((....)))))): -8.26 kcal/mol and 37.2 °C.
Take GACGCTGGAAACAGCACC (..((((....))))..): the folding enthalpy in series [1] was -11.1 kcal/mol. The Tm in series [2] amounted to 30 °C.
The matching figures for GACGCTGGAAACGGCGTC (((((.(....).))))): -44.2 kcal/mol and 64.9 °C.
The matching figures for GACGGAACGAAAGTTGTC (((..(((....)))))): -19.2 kcal/mol and 30.7 °C.
The matching figures for GACGGACGAAAGTCGTC (((.(((....)))))): -27.3 kcal/mol and 55.6 °C.
With GACGGACGAAAGTCTGTC (((.(((....))).))), the folding enthalpy in series [1] was -35.3 kcal/mol. Moreover, the Tm in series [2] amounted to 60.5 °C.
The matching figures for GACGGCCGAAAGGCGTC (((.(((....)))))): -20.6 kcal/mol and 64.8 °C.
The matching figures for GACGGCGAAAGCCCCGTC ((((((....)))..))): -15.8 kcal/mol and 42.8 °C.
In the same order, the values of GACGGCGAAAGCCTGGTC ((((((....)))..))) are -15.1 kcal/mol and 49.9 °C.
Consider GACGGCGGAAACGCCACC (..((((....))))..), for which the folding enthalpy in series [1] was -9.98 kcal/mol. Besides, the Tm in series [2] is 26.9 °C.
With GACGGGACGAAAGTCGTC (((..(((....)))))), the folding enthalpy in series [1] is -17.1 kcal/mol. For the same sequence, the Tm in series [2] is 45.8 °C.
In the same order, the values of GACGGGGGAAACTCCGTC (((((.(....).))))) are -37.9 kcal/mol and 58.1 °C.
The matching figures for GACGGTGGAAACATCGTC ((((.((....)).)))): -43.6 kcal/mol and 53.7 °C.
On to GACGTAGGAAACCACGTC (((((.(....).))))), for which the folding enthalpy in series [1] is -29.5 kcal/mol. In addition, the Tm in series [2] was 47.2 °C.
In the same order, the values of GACGTAGGAAACTACACC (..((((....))))..) are -10.2 kcal/mol and 25.2 °C.
The matching figures for GACGTAGGAAACTATGTC (((.(((....))).))): -30 kcal/mol and 43.9 °C.
In the same order, the values of GACGTAGGAAACTGTGTC (((..((....))..))) are -9.59 kcal/mol and 25.7 °C.
GACGTCCCGAAAGGGGTC (((..(((....)))))): the folding enthalpy in series [1] is -10.9 kcal/mol. Also, the Tm in series [2] was 39.9 °C.
The matching figures for GACGTCCGAAAGGAGTC (((.(((....)))))): -24 kcal/mol and 49 °C.
The matching figures for GACGTCGCGAAAGCGGTC (((..(((....)))))): -11.5 kcal/mol and 39.3 °C.
